Screening data as filed in PubChem BioAssay.
Hits are enriched below; roughly 0.98% of the tested compounds scored in any of these assays.
Yeast life ext: extends the lifespan of yeast. S. cerevisiae growth with nicotinamide, OD615; deaD strain in restrictive glucose medium. inhibition of the nicotinamide effect, % at 10 µM. 0.68% of 130,000 active;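 active means inhibition above a set limit, placed 3 SD over the median of all compounds, cut at about 26% in these data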;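 further: 0% = nicotinamide-treated wells and 100% = cells grown without nicotinamide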
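Measured by: optical density (absorbance) at 615 nm; System: modified budding yeast, DeaD strain; Medium: restrictive CSMM-D dextrose medium; Timing: 4 h preincubation then 48 h treatment at 30 °C.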
BB579 growth dn: reduces growth of yeast BB579 in restrictive medium; 0.51% of 140,000 active; S. cerevisiae BB579 growth, OD615, 48 h; inhibition, % at 10 µM; AID 804;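 active means inhibition above a set limit, 3 SD over the mean compound inhibition, cut at about 44% in these data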
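controls = amphotericin B 10 µg/mL, positive | assay system = DeaD yeast strain BB579 | schedule = 48 h compound exposure at 30 °C after 4 h preincubation | detection = OD615 turbidity measurement | medium = restrictive CSMM-D medium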
S1P3 antagonist: S1P3 (human) receptor antagonism; Q99500; CHO S1P3 NFAT-BLA reporter, FRET fluorescence, antagonist mode; inhibition, % at 4.98 µM; 0.27% of 170,000 active; AID 485;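 active means inhibition above the plate cutoff, the mean inhibition of test wells on that plate plus 3 SD, cut at about 28% in these data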;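 further: cells challenged with S1P at its EC80 of 0.8 µM; blue over green emission ratio from cleaved BLA substrate after 4 h stimulation; 0% = S1P-stimulated wells and 100% = unstimulated DMSO-only wells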
Target sequence (Q99500 whole entry, looked up): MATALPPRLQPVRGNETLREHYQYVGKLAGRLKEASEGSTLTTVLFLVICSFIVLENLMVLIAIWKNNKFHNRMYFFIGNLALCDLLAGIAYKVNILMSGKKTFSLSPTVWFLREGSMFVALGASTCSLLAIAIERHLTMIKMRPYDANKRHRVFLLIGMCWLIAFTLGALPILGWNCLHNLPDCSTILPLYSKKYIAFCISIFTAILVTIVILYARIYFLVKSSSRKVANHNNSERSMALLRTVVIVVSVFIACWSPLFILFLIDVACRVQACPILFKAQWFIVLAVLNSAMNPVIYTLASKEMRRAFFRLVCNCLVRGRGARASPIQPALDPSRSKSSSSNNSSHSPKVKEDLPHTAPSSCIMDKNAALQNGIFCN
Active calls of the source: *; / = not tested or not shown.

SMILES | Yeast life ext | BB579 growth dn | S1P3 antagonist
CN(C)c1ccc(/C=C(/C(=O)c2ccc(Cl)cc2Cl)n2cncn2)cc1 | 17 | 3 | 7
Cc1c(O)c(S(=O)(=O)c2ccccc2)c(=O)n(-c2ccccc2)c1-c1ccccc1 | 26 | -52 | -5
CN1CCc2cc3c(c4c2[C@H]1[C@H](O)c1ccccc1-4)OCO3 | -5 | 62* | 5
CN(C)S(=O)(=O)c1ccc(N2CCCC2)c(C(=O)NCc2cccc(C(F)(F)F)c2)c1 | -1 | -20 | /
COc1ccccc1NC(=O)CCSc1nnnn1C | -4 | -25 | -17
CCC(=O)N1c2ccccc2[C@@H](N(C(C)=O)c2ccccc2)C[C@H]1C | 1 | -56 | -22
CC(=O)c1ccccc1NC(=O)COC(=O)/C=C/c1ccc(C)o1 | / | / | -1
O=c1c2ccccc2n(CC(O)CN2CCCCC2)c2ccccc12 (stereo unspecified) | / | / | -9
CCOc1ccc(OCc2ccc(C(=O)N/N=C(\C)c3ccccn3)cc2)cc1 | / | / | -14
Cc1cc(OC(=O)c2ccccc2)n(CCC#N)n1 | 8 | 8 | 102*
O=C1c2ccccc2NC(c2ccc(-c3cccc([N+](=O)[O-])c3)o2)N1O (stereo unspecified) | 2 | 27 | -3
Cc1cc(Nc2ccccc2N2CCOCC2)n2ncnc2n1 | / | -16 | -16
O=[N+]([O-])c1cc(CN2CCN(c3cccc(C(F)(F)F)c3)CC2)c2cccnc2c1O | / | / | 5
CCOC(=O)c1sc(NC(=O)c2cccnc2)c(C#N)c1C | 29* | -50 | /
O=C1c2ccccc2-c2c1cccc2C(=O)N(CCO)CCO | -7 | -26 | -49
Clc1ncn(C23CC4CC(CC(C4)C2)C3)n1 | -9 | -3 | -10
CC(=O)Nc1ccc(-n2c(C)nc(=O)c(-c3ccccc3)c2C)cc1 | -11 | -27 | 1
COc1ccc(NC(=O)COC(C)=O)cc1Cl | -3 | -51 | -8
O=C(NC(=S)NNC(=O)c1cc2ccccc2cc1O)c1ccco1 | / | / | -20
CCOc1ccccc1C(=O)Nc1ccc(S(=O)(=O)N2CCOCC2)cc1 | -6 | -23 | 11
CC(C)CN1C(=O)NC(NC(=O)c2cccnc2)(C(F)(F)F)C1=O (stereo unspecified) | -5 | -11 | /
O=C(COc1ccccc1)N1CCN=C1SCc1cccnc1 | -16 | 56* | 22
Nc1nc2ncc(C(=O)c3cc(Cl)cc(Cl)c3O)cc2s1 | / | / | -16
CC1(C)CC(=O)C(C(C2=C(O)CC(C)(C)CC2=O)c2ccc(Br)s2)C(=O)C1 (stereo unspecified) | 30* | -8 | -12
COc1cccc(/C=N/NC(=O)c2cc3cc([N+](=O)[O-])ccc3s2)c1O | -5 | -10 | -14
SMILES | Yeast life ext | BB579 growth dn | S1P3 antagonist
O=C1C(C2=C(O)c3ccccc3C2=O)=Nc2ccccc21 | 45* | -9 | -7
Cc1ccc(Sc2cnn(-c3ccccc3)c(=O)c2Cl)cc1 | 31* | -9 | /
CC(OCC(O)CNCC1COc2ccccc2O1)c1ccc(Cl)cc1 (stereo unspecified) | / | / | -12
COc1ccc(N2CS(=O)CC2=O)cc1 (stereo unspecified) | / | / | -15
CCOC(=O)c1ccccc1NC(=O)c1cc(S(=O)(=O)N2CCOCC2)ccc1F | -10 | -11 | 8
COC(=O)c1cc(OC)c(OC)cc1NC(=O)Nc1ccccc1F | / | / | 12
Cc1ccc2c(c1)c1c(n2C)C(C(N)=O)CCC1 (stereo unspecified) | -21 | 14 | 12
O=C(NC(=S)NNC(=O)c1ccccc1O)c1ccco1 | 82* | -58 | -17
Cc1ccccc1OCCCN1C(=O)C(=O)c2cccc(C)c21 | -16 | 83* | 9
COC(=O)c1cccc(NC(=O)CSc2nnc(COc3ccc(C#N)cc3)n2-c2ccccc2)c1 | -12 | -23 | 36
NS(=O)(=O)c1ccc(CNC(=O)c2csc3c2CCCC3)cc1 | / | / | 3
CNc1nc(OC)nc(N2CCOCC2)n1 | 3 | -25 | 66*
CCN1/C(=C/c2cc[n+](CCCS(=O)(=O)[O-])c3ccccc23)Sc2ccccc21 | / | / | -54
COc1ccc(-c2cc3nc4c(c(N5CCC6(CC5)OCCO6)n3n2)CCC4)cc1 | / | / | 12
O=S(=O)(Nc1ccc(-c2csc(-c3ccccc3)n2)cc1)c1ccc(F)cc1 | -23 | 69* | /
O=C(Cc1cccs1)Nc1cccc(C(=O)Nc2ccco2)c1 | -15 | -36 | 52*
COc1cccc(OCc2nc3ccccc3c(=O)n2N)c1 | -21 | -28 | 8
CCOC(=O)c1c(N)sc(C(O)(C(F)(F)F)C(F)(F)F)c1-c1ccc(F)cc1 | -12 | 48* | /
O=S(=O)(Nc1nc2cc3c(cc2nc1Cl)OCCO3)c1ccccc1 | / | / | -2
CCCNC(=O)OC[C@H]1O[C@H](CCO/N=C(\C)CCN2CCc3nc(-c4ccccc4)c(-c4ccccc4)cc3C2)C=C[C@@H]1Oc1ccc(OC)cc1 | 32* | -57 | -11
C/C(=N/NC(=O)c1ccc2c(c1)OCO2)c1cccc(NC(=O)C(C)(C)C)c1 | 2 | -9 | /
C=CCSc1nc2ccccc2n1S(=O)(=O)c1ccc(Cl)cc1 | / | 3 | /
O=c1cc(-c2ccc3c(c2)OCCO3)oc2ccc(Cl)cc12 | -6 | -25 | 2
O=C(COC(=O)C1CCN(S(=O)(=O)c2cccs2)CC1)Nc1ccc(F)cc1F | / | / | -5
CC/C(C)=N/Nc1cccc([N+](=O)[O-])c1 | -9 | 98* | 6
SMILES | Yeast life ext | BB579 growth dn | S1P3 antagonist
CC1CCCC/C1=N\NS(=O)(=O)c1ccc(Br)cc1 (stereo unspecified) | 1 | -51 | /
CCC(C)N(CCNC(=O)CC1Oc2ccc(C)cc2NC1=O)C1CCCCC1 (stereo unspecified) | -7 | -44 | -1
O=C(C1=C[C@H](C2CCCCC2)C[C@H](OCCCCO)O1)N1CCN(Cc2ccc3c(c2)OCO3)CC1 | / | / | -12
Cc1c(Cl)cccc1N=Cc1ccc([N+](=O)[O-])s1 | -30 | 57* | /
O=c1cc(C(F)(F)F)[nH]c2ccc(OC(F)(F)F)cc12 | / | / | -13
CCCSc1cc(NCCOC(C)=O)c([N+](=O)[O-])c2nonc12 | 1 | -2 | 4
CC(=O)Nc1ccc(Oc2cnccn2)cc1 | -7 | 9 | -14
c1cnc(Sc2ccc3nnnn3n2)nc1 | / | / | 2
O=C(CCSc1nnc(-c2ccncc2)o1)Nc1cccc(Cl)c1 | / | / | -2
O=C(O)c1ccc(SCc2cnc(Cl)s2)cc1 | -18 | 97* | /
CC(=O)NC1C(=O)N=C(SCC(=O)NC2CCCCC2)NC1=O (stereo unspecified) | -3 | 48* | -13
Cc1ccc2[nH]c(=O)c(CN(Cc3cccnc3)Cc3nnnn3CCN3CCOCC3)cc2c1 | -9 | 8 | -16
Cc1cc(/C=N/N2CCN(C)CC2)c(C)n1-c1ccc(Cl)cc1 | / | / | 1
CN(C)c1ccc(/C=C/c2ccc3c4ccccc4ccc3[n+]2-c2ccccc2)cc1 | / | / | 55*
O=C1CC(c2ccccc2)CC(=O)C1Sc1ccc(Cl)cc1 (stereo unspecified) | 40* | -3 | 4
CN(C)/C=C(/C(=O)c1ccc(Cl)cc1)n1cncn1 | / | / | -5
COc1cc(/C=C/C(=O)c2c(O)cc(C)oc2=O)cc(OC)c1O | 56* | -17 | /
O=C(Nc1cccc(F)c1)c1c(O)c2cccc3c2n(c1=O)CCC3 | / | / | 6
O=C1CC(c2ccccc2)CC(O)=C1C=NCCN1CCN(C(=O)Nc2ccccc2)CC1 (stereo unspecified) | 92* | -52 | 8
CS(=O)(=O)N1CCN(C(=O)c2c(F)cccc2F)CC1 | -22 | 23 | -37
CC(=O)c1c(C)[nH]c(C(=O)OC2CCCCC2=O)c1C (stereo unspecified) | 142* | -17 | -12
